Consider two compounds from ChEMBL document CHEMBL1914304 (J Med Chem, 2011).

The target of series [1] is T1, Sodium channel protein type 5 subunit alpha (Homo sapiens, UniProt Q14524). In words: Inhibition of human cloned Nav1.5 channel expressed in chinese hamster CHO cells assessed as tonic inhibition after 5 mins by patch clamp assay. The series is classed as cell-based. (The patch-clamp technique gives a direct electrical read-out from membranes.)
Series [2] deals with Voltage-gated inwardly rectifying potassium channel KCNH2 (Homo sapiens, UniProt Q12809). The series can be described thus: Inhibition of human cloned ERG channel expressed in chinese hamster CHO cells after 5 mins by patch clamp assay. The series is classed as cell-based.
Chain of Voltage-gated inwardly rectifying potassium channel KCNH2 (Q12809 whole entry): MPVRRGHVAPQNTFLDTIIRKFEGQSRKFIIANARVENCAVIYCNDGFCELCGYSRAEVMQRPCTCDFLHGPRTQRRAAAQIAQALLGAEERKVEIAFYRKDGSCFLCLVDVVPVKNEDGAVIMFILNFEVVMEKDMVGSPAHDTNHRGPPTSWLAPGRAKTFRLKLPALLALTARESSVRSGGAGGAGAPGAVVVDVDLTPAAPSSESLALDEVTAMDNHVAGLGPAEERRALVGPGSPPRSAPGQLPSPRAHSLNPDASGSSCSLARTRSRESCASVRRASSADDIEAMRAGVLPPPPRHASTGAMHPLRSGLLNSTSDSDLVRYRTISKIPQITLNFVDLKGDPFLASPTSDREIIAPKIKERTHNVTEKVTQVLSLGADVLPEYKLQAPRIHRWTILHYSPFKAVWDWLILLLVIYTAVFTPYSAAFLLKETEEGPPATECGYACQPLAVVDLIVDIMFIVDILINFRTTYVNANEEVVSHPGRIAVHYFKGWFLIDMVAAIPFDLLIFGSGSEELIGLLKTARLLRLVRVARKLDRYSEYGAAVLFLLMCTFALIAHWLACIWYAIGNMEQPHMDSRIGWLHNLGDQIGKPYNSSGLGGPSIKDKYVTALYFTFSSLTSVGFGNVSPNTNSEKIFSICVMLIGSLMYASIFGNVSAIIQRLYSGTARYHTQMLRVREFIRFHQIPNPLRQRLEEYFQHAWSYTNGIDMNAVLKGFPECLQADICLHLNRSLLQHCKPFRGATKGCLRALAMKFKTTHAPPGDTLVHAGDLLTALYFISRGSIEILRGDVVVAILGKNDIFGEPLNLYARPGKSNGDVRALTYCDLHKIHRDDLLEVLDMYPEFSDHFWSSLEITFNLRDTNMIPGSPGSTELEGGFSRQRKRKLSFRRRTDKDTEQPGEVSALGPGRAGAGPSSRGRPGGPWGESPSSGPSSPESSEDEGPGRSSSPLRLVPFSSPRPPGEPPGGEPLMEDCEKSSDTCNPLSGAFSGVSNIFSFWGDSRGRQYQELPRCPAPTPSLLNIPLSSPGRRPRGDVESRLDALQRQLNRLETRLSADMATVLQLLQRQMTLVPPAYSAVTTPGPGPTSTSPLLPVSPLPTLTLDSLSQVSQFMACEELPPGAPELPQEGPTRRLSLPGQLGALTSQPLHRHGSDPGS
Series [3] has as its target Sulfonylurea receptor 2, Kir6.2 (Homo sapiens, UniProt O60706+Q14654). The series can be described thus: Inhibition of human kir6.2/SUR2A ion channel coexpressed in human HEK293 cells after 5 mins by patch clamp assay. It counts as cell-based. In a few lines: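 Human KCNJ11 (Kir6.2) and SUR2A were co-expressed in HEK293 cells to give the ATP-sensitive current IKATP. The assay was run at room temperature by automated parallel patch clamp, with dose-response at 0.2, 0.6, 1.6 and 5 µM. Exposure was 5 min per concentration, with each concentration in two cells (n ≥ 2).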

The test system of series [4] is HEK293. The series can be described thus: Cytotoxicity against human HEK293 cells after 72 hrs by luminescence assay. It counts as cell-based. Conditions: hek293, 72 h.
Series [5] relates to Raji. The series can be described thus: Cytotoxicity against human Raji cells after 72 hrs by luminescence assay. It counts as cell-based.
For series [6], the system named is BJ. The series can be described thus: Cytotoxicity against human BJ cells after 72 hrs by luminescence assay. The series is classed as cell-based.
The target in series [7] is T1, Sodium channel protein type 5 subunit alpha. The series can be described thus: Inhibition of human cloned Nav1.5 channel expressed in chinese hamster CHO cells assessed as phasic inhibition after 5 mins by patch clamp assay. The series is classed as cell-based.
The test system of series [8] is HepG2. The series can be described thus: Cytotoxicity against human HepG2 cells after 72 hrs by luminescence assay. The settings on record: hepg2, 72 h. The series is classed as cell-based.
The subject of series [9] is Plasmodium falciparum. In words: Antimalarial activity against erythrocytic stage of chloroquine-resistant Plasmodium falciparum K1 after 72 hrs by spectrophotometry. The series is classed as functional, organism-based. Conditions: K1, 72 h.
Series [10] has as its system hERG. The series can be described thus: Therapeutic index, ratio of IC50 for human ERG expressed in CHO cells to EC50 for chloroquine-resistant Plasmodium falciparum K1. The series is classed as cell-based. The settings on record: hamster, CHO cells expressing human ERG; read-out: Ratio IC50/EC50.
Series [11] is described as follows: Solubility of the compound in phosphate buffered saline by UV spectrophotometry. It counts as physicochemical.
Series [12] in a line: Selectivity ratio of EC50 for human HepG2 cells to EC50 for Plasmodium falciparum.
Series [13] in a line: Chemical stability in simulated gastric fluid at pH 5 over 24 hrs. The series is classed as physicochemical. Conditions: simulated gi fluid, pH 5, 24 h.
A short description of series [14]: Chemical stability in simulated gastric fluid at pH 2 over 24 hrs. The series is classed as physicochemical. Conditions: simulated gi fluid, pH 2, 24 h.
Series [15] concerns Plasma. The series can be described thus: Metabolic stability in mouse plasma over 24 hrs. The series is classed as ADME, cell-free.
Series [16] deals with Plasmodium falciparum. The series can be described thus: Antimalarial activity against erythrocytic stage of chloroquine-sensitive Plasmodium falciparum 3D7 after 72 hrs by spectrophotometry. It counts as functional, organism-based. Conditions: 3D7, 72 h.

T1 sequence (Q14524 whole entry): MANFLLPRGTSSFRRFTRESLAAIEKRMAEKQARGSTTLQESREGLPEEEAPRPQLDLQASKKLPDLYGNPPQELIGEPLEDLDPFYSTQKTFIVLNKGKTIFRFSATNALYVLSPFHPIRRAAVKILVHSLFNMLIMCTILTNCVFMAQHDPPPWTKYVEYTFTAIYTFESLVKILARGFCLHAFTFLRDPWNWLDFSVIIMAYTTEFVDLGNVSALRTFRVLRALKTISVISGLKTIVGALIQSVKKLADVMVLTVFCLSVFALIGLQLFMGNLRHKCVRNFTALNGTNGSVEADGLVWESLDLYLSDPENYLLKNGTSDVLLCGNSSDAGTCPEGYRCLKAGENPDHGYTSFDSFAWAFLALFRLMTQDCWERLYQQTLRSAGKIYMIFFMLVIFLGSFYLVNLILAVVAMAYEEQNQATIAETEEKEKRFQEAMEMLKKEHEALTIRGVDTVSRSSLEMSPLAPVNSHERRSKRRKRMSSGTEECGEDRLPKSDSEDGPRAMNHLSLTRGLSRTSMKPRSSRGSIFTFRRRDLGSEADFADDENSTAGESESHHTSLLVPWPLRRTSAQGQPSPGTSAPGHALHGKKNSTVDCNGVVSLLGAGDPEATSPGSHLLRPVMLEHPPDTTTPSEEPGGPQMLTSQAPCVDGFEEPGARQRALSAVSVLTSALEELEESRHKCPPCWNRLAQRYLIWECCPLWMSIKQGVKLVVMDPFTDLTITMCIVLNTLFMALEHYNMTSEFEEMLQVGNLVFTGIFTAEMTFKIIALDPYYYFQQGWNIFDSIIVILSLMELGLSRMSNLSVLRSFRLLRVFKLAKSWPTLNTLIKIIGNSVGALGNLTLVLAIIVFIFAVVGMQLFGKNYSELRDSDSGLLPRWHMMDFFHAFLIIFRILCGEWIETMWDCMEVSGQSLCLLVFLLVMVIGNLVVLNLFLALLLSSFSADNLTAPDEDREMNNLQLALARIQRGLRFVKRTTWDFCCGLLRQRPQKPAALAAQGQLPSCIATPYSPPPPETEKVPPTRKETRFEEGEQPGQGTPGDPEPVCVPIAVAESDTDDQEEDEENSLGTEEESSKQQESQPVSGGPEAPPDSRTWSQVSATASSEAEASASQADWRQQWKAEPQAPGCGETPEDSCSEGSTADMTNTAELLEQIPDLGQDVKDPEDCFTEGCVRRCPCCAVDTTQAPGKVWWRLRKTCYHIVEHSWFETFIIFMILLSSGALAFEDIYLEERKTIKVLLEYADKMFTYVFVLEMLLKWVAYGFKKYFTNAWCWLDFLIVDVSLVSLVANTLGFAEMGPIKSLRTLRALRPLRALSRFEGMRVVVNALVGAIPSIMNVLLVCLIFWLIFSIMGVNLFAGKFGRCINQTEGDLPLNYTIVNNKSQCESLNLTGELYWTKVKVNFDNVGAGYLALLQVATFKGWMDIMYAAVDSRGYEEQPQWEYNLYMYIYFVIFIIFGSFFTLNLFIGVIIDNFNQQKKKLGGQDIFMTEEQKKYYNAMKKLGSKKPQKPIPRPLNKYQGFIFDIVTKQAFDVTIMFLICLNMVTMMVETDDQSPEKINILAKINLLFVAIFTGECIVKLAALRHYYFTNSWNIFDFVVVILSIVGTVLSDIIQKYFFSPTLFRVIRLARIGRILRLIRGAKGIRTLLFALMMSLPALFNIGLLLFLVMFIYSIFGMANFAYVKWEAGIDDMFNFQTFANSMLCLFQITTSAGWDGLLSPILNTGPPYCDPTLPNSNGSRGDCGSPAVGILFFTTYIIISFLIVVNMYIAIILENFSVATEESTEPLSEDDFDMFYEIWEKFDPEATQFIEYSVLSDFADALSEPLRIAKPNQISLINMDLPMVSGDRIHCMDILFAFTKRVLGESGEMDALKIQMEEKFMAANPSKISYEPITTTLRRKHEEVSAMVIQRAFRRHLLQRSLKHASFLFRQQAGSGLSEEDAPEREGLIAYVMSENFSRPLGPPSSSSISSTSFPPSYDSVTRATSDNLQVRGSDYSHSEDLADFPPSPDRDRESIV
Chain of Sulfonylurea receptor 2, Kir6.2 (Q14654 whole entry): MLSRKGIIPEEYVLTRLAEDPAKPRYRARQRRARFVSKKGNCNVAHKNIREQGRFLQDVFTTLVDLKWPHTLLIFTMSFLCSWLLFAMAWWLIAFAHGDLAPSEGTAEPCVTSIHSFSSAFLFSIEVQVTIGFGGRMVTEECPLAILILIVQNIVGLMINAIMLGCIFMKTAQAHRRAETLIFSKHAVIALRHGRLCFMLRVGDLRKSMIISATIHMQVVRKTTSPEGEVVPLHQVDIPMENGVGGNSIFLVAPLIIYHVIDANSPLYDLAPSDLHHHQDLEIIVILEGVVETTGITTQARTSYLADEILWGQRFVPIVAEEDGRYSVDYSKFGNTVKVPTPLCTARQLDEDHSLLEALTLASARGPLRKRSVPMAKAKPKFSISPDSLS
Chain of Sulfonylurea receptor 2, Kir6.2 (O60706 whole entry): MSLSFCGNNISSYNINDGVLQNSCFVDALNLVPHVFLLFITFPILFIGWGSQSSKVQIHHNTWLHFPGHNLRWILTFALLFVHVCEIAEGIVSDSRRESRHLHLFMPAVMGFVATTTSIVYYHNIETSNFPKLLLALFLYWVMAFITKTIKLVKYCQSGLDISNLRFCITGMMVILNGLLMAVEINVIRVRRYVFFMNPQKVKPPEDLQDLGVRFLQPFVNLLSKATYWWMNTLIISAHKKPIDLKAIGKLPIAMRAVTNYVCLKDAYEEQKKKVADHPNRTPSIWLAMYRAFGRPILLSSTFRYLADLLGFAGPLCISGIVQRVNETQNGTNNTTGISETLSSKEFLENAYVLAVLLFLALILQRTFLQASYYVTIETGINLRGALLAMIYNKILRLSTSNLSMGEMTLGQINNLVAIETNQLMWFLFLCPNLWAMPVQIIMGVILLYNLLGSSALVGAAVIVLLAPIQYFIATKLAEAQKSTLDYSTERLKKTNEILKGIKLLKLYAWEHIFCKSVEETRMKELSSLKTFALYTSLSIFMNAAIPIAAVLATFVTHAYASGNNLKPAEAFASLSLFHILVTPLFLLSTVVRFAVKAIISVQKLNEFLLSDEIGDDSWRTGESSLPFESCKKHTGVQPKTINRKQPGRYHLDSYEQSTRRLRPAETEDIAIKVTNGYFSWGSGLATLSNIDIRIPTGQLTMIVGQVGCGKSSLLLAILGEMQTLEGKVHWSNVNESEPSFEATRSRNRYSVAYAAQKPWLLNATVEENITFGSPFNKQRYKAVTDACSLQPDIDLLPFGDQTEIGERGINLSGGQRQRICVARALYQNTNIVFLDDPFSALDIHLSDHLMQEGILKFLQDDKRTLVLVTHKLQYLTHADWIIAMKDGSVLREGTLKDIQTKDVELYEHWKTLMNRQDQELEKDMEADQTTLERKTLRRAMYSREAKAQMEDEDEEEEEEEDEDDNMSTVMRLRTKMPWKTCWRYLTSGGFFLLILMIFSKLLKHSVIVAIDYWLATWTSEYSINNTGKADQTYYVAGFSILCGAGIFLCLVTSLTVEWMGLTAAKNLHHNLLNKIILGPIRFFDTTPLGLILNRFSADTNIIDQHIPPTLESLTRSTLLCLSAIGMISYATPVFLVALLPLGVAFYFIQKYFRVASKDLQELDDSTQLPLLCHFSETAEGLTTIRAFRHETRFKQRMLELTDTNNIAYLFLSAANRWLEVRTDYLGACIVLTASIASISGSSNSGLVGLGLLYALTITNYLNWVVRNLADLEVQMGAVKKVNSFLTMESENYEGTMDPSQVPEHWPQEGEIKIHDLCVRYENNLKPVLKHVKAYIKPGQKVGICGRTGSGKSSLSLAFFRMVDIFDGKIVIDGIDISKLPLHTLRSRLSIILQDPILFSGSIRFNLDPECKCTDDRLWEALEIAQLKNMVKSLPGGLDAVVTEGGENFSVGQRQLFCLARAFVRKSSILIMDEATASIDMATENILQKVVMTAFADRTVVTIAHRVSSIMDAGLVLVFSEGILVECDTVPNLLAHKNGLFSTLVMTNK

As a reminder, the IC50 is the midpoint of a concentration-inhibition curve. Take `Cc1ccc(N2CCN(CC(O)COc3ccccc3C(=O)CCc3ccccc3)CC2)cc1.Cl` (racemic): the IC50 in series [1] was more than 5 µM; in series [2], 4.31 µM; in series [3] it was more than 5 µM; in series [7], more than 5 µM. Also, the Activity entry in [4], in [5], in [6] and in series [8] was “Non-toxic” in each case.

In general, EC50 refers to the midpoint of the concentration-response curve. As a reminder, the solubility is the concentration that dissolves in the medium under given conditions. `Cl.O=C(CCc1ccccc1)c1ccccc1OCC(O)CN1CCN(C(c2ccccc2)c2ccccc2)CC1` (racemic) had an IC50 in series [2] of 2.6 µM. For the same compound, the EC50 in [9] worked out at 0.1 µM; in series [16], 0.06 µM. The selectivity ratio in series [10] is 26; in [12] it was more than 10. This compound gave a solubility in series [11] of 0.2 µM. Moreover, the Activity entry in series [4], in series [5], in series [6] and in series [8] was “Non-toxic” in each case. The Stability result in [13], in series [14] and in series [15] was “Stable” throughout.
